Laboratory results taken from ChEMBL document CHEMBL1148127, “Antimicrobial activities of a new schizozygane indoline alkaloid from Schizozygia coffaeoides and the revised structure of isoschizogaline” (2002).
Values after ≈ are worked out from the molar mass of the structure shown.

What was measured:
Assay type in all cases: functional
[1] = system: Trichophyton mentagrophytes; test: Antimicrobial activity against Trichophyton mentagrophytes NCPF 224 after 10 days by microdilution technique; conditions: 240 h
In short: (§1)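 Dermatophytes were grown on Sabouraud's dextrose agar at 26 °C for 10 days. Fresh inocula were standardized to 10^4 CFU per 100 µL for broth microdilution against compound in DMSO (initial 500 µg/mL). Plates were kept at 26 °C for 10 days and inspected visually every day, and the MIC was recorded. Controls were ketoconazole and DMSO alone.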

[2] = system: Nannizzia gypsea; test: Antimicrobial activity against Microsporum gypseum NCPF 40 after 10 days by microdilution technique; conditions: 240 h; in short: as §1
[3] = system: Epidermophyton floccosum; test: Antimicrobial activity against Epidermophyton floccosum after 10 days by microdilution technique; conditions: 240 h; in short: as §1
[4] = system: Trichophyton tonsurans; test: Antimicrobial activity against Trichophyton tonsurans EQ 4329 after 10 days by microdilution technique; conditions: 240 h; in short: as §1
[5] = system: Trichophyton interdigitale; test: Antimicrobial activity against Trichophyton interdigitale EQ 4115 after 10 days by microdilution technique; conditions: 240 h; in short: as §1
[6] = system: Cladosporium cladosporioides; test: Antimicrobial activity against Cladosporium cladosporioides IMI 299104 after 10 days by microdilution technique; conditions: 240 h
In short: (§2)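 These plant-pathogenic Cladosporium strains were cultured on potato dextrose agar at 26 °C for 10 days. Suspensions were standardized to 10^4 CFU per 100 µL and tested by microdilution against compound dissolved in DMSO (initial 500 µg/mL). Plates were held at 26 °C for 10 days with daily visual growth checks, and the MIC was recorded. Controls were ketoconazole and DMSO alone.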

[7] = system: Cladosporium herbarum; test: Antimicrobial activity against Cladosporium herbarum after 10 days by microdilution technique; conditions: 240 h; in short: as §2
[8] = system: Candida albicans; test: Antimicrobial activity against Candida albicans after 24 hrs by microdilution technique
In short: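 Yeast was cultured on Sabouraud's dextrose agar at 30 °C for 24 h. A fresh suspension was standardized to 10^4 CFU per 100 µL and added to microdilution wells holding compound in DMSO (initial 500 µg/mL). Plates were incubated at 30 °C for 24 h and checked visually for growth to give the MIC. Controls were ketoconazole and DMSO alone.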

[9] = system: Escherichia coli; test: Antimicrobial activity against Escherichia coli NCTC 9002 after 24 hrs by microdilution technique; conditions: NCTC 9002, 24 h
In short: (§3)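 Bacteria were grown on nutrient agar at 37 °C for 24 h. Fresh suspensions were standardized to 10^5 CFU per 100 µL and added to microdilution wells. Compounds were dissolved in DMSO with an initial concentration of 500 µg/mL. Ampicillin served as the positive control, with a DMSO-alone check. Growth was read visually and the MIC recorded.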

[10] = system: Staphylococcus aureus; test: Antimicrobial activity against Staphylococcus aureus NCIMB 9515 after 24 hrs by microdilution technique; in short: as §3
[11] = system: Bacillus subtilis; test: Antimicrobial activity against Bacillus subtilis NCTC 10073 after 24 hrs by microdilution technique; conditions: NCTC 10073, 24 h; in short: as §3
[12] = system: Pseudomonas aeruginosa; test: Antimicrobial activity against Pseudomonas aeruginosa NCIMB 10421 after 24 hrs by microdilution technique; in short: as §3

Row | Compound | MIC [1] [µg/mL] | MIC [2] [µg/mL] | MIC [3] [µg/mL] | MIC [4] [µg/mL] | MIC [5] [µg/mL] | MIC [6] [µg/mL] | MIC [7] [µg/mL] | MIC [8] [µg/mL] | MIC [9] [µg/mL] | MIC [10] [µg/mL] | MIC [11] [µg/mL] | MIC [12] [µg/mL]
1 | O=C1[C@H](O)[C@]23C=CCN4CC=C5c6cc7c(cc6N1[C@@]5(CC2)[C@@H]43)OCO7 | < 1.95 | 1.95 (≈ 5.57 µM) | > 1.95 | 3.9 (≈ 11.1 µM) | < 3.9 | 7.8 (≈ 22.3 µM) | 15.6 (≈ 44.5 µM) | 7.8 (≈ 22.3 µM) | 250 (≈ 714 µM) | > 500 | > 500 | > 500
2 | CC1(C)S[C@@H]2[C@H](NC(=O)[C@H](N)c3ccccc3)C(=O)N2[C@H]1C(=O)O [AMPICILLIN] | – | – | – | – | – | – | – | – | 20 (≈ 57.2 µM) | 12.5 (≈ 35.8 µM) | 12.5 (≈ 35.8 µM) | 25 (≈ 71.5 µM)
3 | CC(=O)N1CCN(c2ccc(OCC3COC(Cn4ccnc4)(c4ccc(Cl)cc4Cl)O3)cc2)CC1 (stereo not drawn) [KETOCONAZOLE] | 6.25 (≈ 11.8 µM) | 6.25 (≈ 11.8 µM) | 25 (≈ 47 µM) | 50 (≈ 94.1 µM) | 25 (≈ 47 µM) | 25 (≈ 47 µM) | 50 (≈ 94.1 µM) | 25 (≈ 47 µM) | – | – | – | –

Further lines, results first:

Row | MIC [1] [µg/mL] | MIC [2] [µg/mL] | MIC [3] [µg/mL] | MIC [4] [µg/mL] | MIC [5] [µg/mL] | MIC [6] [µg/mL] | MIC [7] [µg/mL] | MIC [8] [µg/mL] | MIC [9] [µg/mL] | MIC [10] [µg/mL] | MIC [11] [µg/mL] | MIC [12] [µg/mL] | Compound
4 | > 500 | > 500 | > 500 | > 500 | > 500 | > 500 | > 500 | > 500 | > 500 | 125 (≈ 388 µM) | 62.5 (≈ 194 µM) | > 500 | COc1ccc2c(c1)N1C(=O)C[C@]34C=CCN5CC[C@@H]2[C@@H](CC3)[C@]514 [ISOSCHIZOGALINE]
5 | > 500 | > 500 | > 500 | > 500 | > 500 | > 500 | > 500 | > 500 | > 500 | > 500 | > 500 | > 500 | O=C1C[C@]23C=CCN4CC[C@H]5c6cc7c(cc6N1[C@@]5(CC2)[C@@H]43)OCO7 [SCHIZOZYGINE]
